From ChEMBL document CHEMBL2417474, “Synthesis, antiproliferative and anti-inflammatory activities of some novel 6-aryl-2-(p-(methanesulfonyl)phenyl)-4,5-dihydropyridazi-3(2H)-ones” (Eur J Med Chem, 2013)

Assays:
Format in all cases: functional
T47D [1] = assay: Growth inhibition of human T47D cells assessed as cell growth at 10 uM after 48 hrs by sulforhodamine B assay; details: read-out: Activity
How it was run: (§1)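 Single-dose NCI screen. Tumor lines were cultured in medium with 5% fetal calf serum and 2 mM L-glutamine, preincubated 24 h, then given compound in DMSO. After 48 h continuous exposure, cell growth was estimated by sulforhodamine B protein assay.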

MDA-MB-231 = assay: Growth inhibition of human MDA-MB-231 cells assessed as cell growth at 10 uM after 48 hrs by sulforhodamine B assay; details: MDA-MB-231, 48 h, read-out: Activity
[2] = Growth inhibition of human Hs 578T cells assessed as cell growth at 10 uM after 48 hrs by sulforhodamine B assay; details: read-out: Activity
PC-3 = assay: Growth inhibition of human PC3 cells assessed as cell growth at 10 uM after 48 hrs by sulforhodamine B assay; details: PC-3, 48 h, read-out: Activity
SN12C = assay: Growth inhibition of human SN12C cells assessed as cell growth at 10 uM after 48 hrs by sulforhodamine B assay; details: read-out: Activity
TK-10 = assay: Growth inhibition of human TK10 cells assessed as cell growth at 10 uM after 48 hrs by sulforhodamine B assay; details: TK-10, 48 h, read-out: Activity; how it was run: as §1
786-0 = assay: Growth inhibition of human 786-0 cells assessed as cell growth at 10 uM after 48 hrs by sulforhodamine B assay; details: 786-0, 48 h, read-out: Activity
SK-OV-3 [3] = assay: Growth inhibition of human SKOV3 cells assessed as cell growth at 10 uM after 48 hrs by sulforhodamine B assay; details: SK-OV-3, 48 h, read-out: Activity
OVCAR-4 = assay: Growth inhibition of human OVCAR4 cells assessed as cell growth at 10 uM after 48 hrs by sulforhodamine B assay; details: OVCAR-4, 48 h, read-out: Activity
UACC-257 [4] = assay: Growth inhibition of human UACC257 cells assessed as cell growth at 10 uM after 48 hrs by sulforhodamine B assay; details: UACC-257, 48 h, read-out: Activity; how it was run: as §1
SK-MEL-5 = assay: Growth inhibition of human SK-MEL-5 cells assessed as cell growth at 10 uM after 48 hrs by sulforhodamine B assay; details: SK-MEL-5, 48 h, read-out: Activity
SK-MEL-2 = assay: Growth inhibition of human SK-MEL-2 cells assessed as cell growth at 10 uM after 48 hrs by sulforhodamine B assay; details: SK-MEL-2, 48 h, read-out: Activity
MDA-MB-435 [5] = assay: Growth inhibition of human MDA-MB-435 cells assessed as cell growth at 10 uM after 48 hrs by sulforhodamine B assay; details: MDA-MB-435, 48 h, read-out: Activity
SW-620 = assay: Growth inhibition of human SW620 cells assessed as cell growth at 10 uM after 48 hrs by sulforhodamine B assay; details: SW-620, 48 h, read-out: Activity; how it was run: as §1
T47D [6] = assay: Growth inhibition of human T47D cells after 48 hrs by sulforhodamine B assay
How it was run: (§2)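 NCI 60-line panel. Cells were grown in medium with 5% fetal calf serum and 2 mM L-glutamine and preincubated 24 h in plates. Compound in DMSO was added at 10^-4 to 10^-8 M (five 10-fold levels), with continuous exposure for 48 h. Growth was read by SRB protein staining. GI50 is the concentration giving 50% reduction in net protein increase versus control cells.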

BT-549 = assay: Growth inhibition of human BT549 cells after 48 hrs by sulforhodamine B assay; details: BT-549, 48 h; for CC50: read-out: LC50 (the source's name)
How it was run: (§3)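 NCI 60-cell-line panel grown in RPMI-type medium with 5% fetal calf serum and 2 mM L-glutamine. Cells preincubated 24 h, then exposed continuously for 48 h to compound in DMSO at 10^-4 to 10^-8 M (five 10-fold levels). Growth read by SRB protein stain. GI50 is the concentration giving a 50% reduction in net protein increase relative to control cells.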

[7] = Growth inhibition of human Hs 578T cells after 48 hrs by sulforhodamine B assay; how it was run: as §3
UO-31 = assay: Growth inhibition of human UO31 cells after 48 hrs by sulforhodamine B assay; details: UO-31, 48 h; how it was run: as §2
SK-OV-3 [8] = assay: Growth inhibition of human SKOV3 cells after 48 hrs by sulforhodamine B assay; details: SK-OV-3, 48 h
How it was run: (§4)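 NCI 60-cell-line panel. Cells were grown in medium with 5% fetal calf serum and 2 mM L-glutamine, then preincubated 24 h in plates. Compounds were added from DMSO at five 10-fold concentrations from 100 to 0.01 µM and left on cells continuously for 48 h. Cell growth was read by sulforhodamine B protein stain. GI50 is the concentration that halves net protein increase relative to control cells.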

[9] = Growth inhibition of human NCI-ADR-RES cells after 48 hrs by sulforhodamine B assay; how it was run: as §4
UACC-257 [10] = assay: Growth inhibition of human UACC257 cells after 48 hrs by sulforhodamine B assay; details: UACC-257, 48 h; how it was run: as §2
UACC-62 = assay: Growth inhibition of human UACC62 cells after 48 hrs by sulforhodamine B assay; details: UACC-62, 48 h; how it was run: as §2
MDA-MB-435 [11] = assay: Growth inhibition of human MDA-MB-435 cells after 48 hrs by sulforhodamine B assay; details: MDA-MB-435, 48 h; how it was run: as §4
SNB-75 = assay: Growth inhibition of human SNB75 cells after 48 hrs by sulforhodamine B assay; details: SNB-75, 48 h; for CC50: read-out: LC50 (the source's name); how it was run: as §4
SF-539 = assay: Growth inhibition of human SF539 cells after 48 hrs by sulforhodamine B assay; details: SF-539, 48 h; for CC50: read-out: LC50 (the source's name); how it was run: as §4
SF-295 = assay: Growth inhibition of human SF295 cells after 48 hrs by sulforhodamine B assay; details: SF-295, 48 h; how it was run: as §4
KM12 = assay: Growth inhibition of human KM12 cells after 48 hrs by sulforhodamine B assay; details: KM12, 48 h; how it was run: as §3
NCI-H522 = assay: Growth inhibition of human NCI-H522 cells after 48 hrs by sulforhodamine B assay; details: NCI-H522, 48 h; how it was run: as §4
NCI-H226 = assay: Growth inhibition of human NCI-H226 cells after 48 hrs by sulforhodamine B assay; details: NCI-H226, 48 h; for CC50: read-out: LC50 (the source's name); how it was run: as §4
SR = assay: Growth inhibition of human SR cells after 48 hrs by sulforhodamine B assay; how it was run: as §4

Cc1cc(O)ccc1C1=NN(c2ccc(S(C)(=O)=O)cc2)C(=O)CC1
growth at 10 µM (T47D [1]): 84.8%
growth at 10 µM (MDA-MB-231): 74.8%
growth at 10 µM [2]: 87%
growth at 10 µM (PC-3): 77.9%
growth at 10 µM (SN12C): 90.3%
growth at 10 µM (TK-10): 105%
growth at 10 µM (786-0): 84.1%
growth at 10 µM (SK-OV-3 [3]): 85%
growth at 10 µM (OVCAR-4): 98%
growth at 10 µM (UACC-257 [4]): 93%
growth at 10 µM (SK-MEL-5): 68.3%
growth at 10 µM (SK-MEL-2): 68.7%
growth at 10 µM (MDA-MB-435 [5]): -8.25%
growth at 10 µM (SW-620): 46.6%
GI50 (T47D [6]): 20.2 µM
LC50 (T47D [6]): > 100 µM
TGI (T47D [6]): > 100 µM
GI50 (BT-549): 4.97 µM
TGI (BT-549): > 100 µM
CC50 (BT-549): > 100 µM
GI50 [7]: 4.15 µM
LC50 (concentration giving 50% net cell kill) [7]: > 100 µM
TGI [7]: > 100 µM
GI50 (UO-31): 14.8 µM
LC50 (concentration killing 50% of cells) (UO-31): > 100 µM
TGI (UO-31): > 100 µM
GI50 (SK-OV-3 [8]): 9.77 µM
LC50 (SK-OV-3 [8]): > 100 µM
TGI (SK-OV-3 [8]): > 100 µM
GI50 [9]: 3.26 µM
LC50 [9]: > 100 µM
TGI [9]: > 100 µM
GI50 (UACC-257 [10]): 5.65 µM
LC50 (concentration killing 50% of cells) (UACC-257 [10]): > 100 µM
TGI (UACC-257 [10]): > 100 µM
GI50 (UACC-62): 4 µM
LC50 (50% net cell kill concentration) (UACC-62): > 100 µM
TGI (UACC-62): > 100 µM
GI50 (MDA-MB-435 [11]): 1.28 µM
LC50 (concentration killing 50% of starting cells) (MDA-MB-435 [11]): > 100 µM
TGI (MDA-MB-435 [11]): 5.83 µM
GI50 (SNB-75): 5.53 µM
TGI (SNB-75): > 75.2 µM
CC50 (SNB-75): > 100 µM
GI50 (SF-539): 13.2 µM
TGI (SF-539): > 100 µM
CC50 (SF-539): > 100 µM
GI50 (SF-295): 2.87 µM
LC50 (concentration killing 50% of cells present at start) (SF-295): > 100 µM
TGI (SF-295): 12.4 µM
GI50 (KM12): 4.22 µM
LC50 (KM12): > 100 µM
TGI (KM12): > 100 µM
GI50 (NCI-H522): 2.53 µM
LC50 (concentration killing 50% of starting cells) (NCI-H522): > 100 µM
TGI (NCI-H522): 8.6 µM
GI50 (NCI-H226): > 100 µM
TGI (NCI-H226): > 100 µM
CC50 (NCI-H226): > 100 µM
GI50 (SR): 3.39 µM
LC50 (SR): > 100 µM
TGI (SR): > 100 µM

CCc1ccc(C2=NN(c3ccc(S(C)(=O)=O)cc3)C(=O)CC2)cc1
growth at 10 µM (T47D [1]): 41.4%
growth at 10 µM (MDA-MB-231): 55.5%
growth at 10 µM [2]: -0.67%
growth at 10 µM (PC-3): 56.6%
growth at 10 µM (SN12C): 31.4%
growth at 10 µM (TK-10): 71.1%
growth at 10 µM (786-0): 36.5%
growth at 10 µM (SK-OV-3 [3]): 28.7%
growth at 10 µM (OVCAR-4): 76.2%
growth at 10 µM (UACC-257 [4]): 59.1%
growth at 10 µM (SK-MEL-5): 10.7%
growth at 10 µM (SK-MEL-2): 36.9%
growth at 10 µM (MDA-MB-435 [5]): -24.3%
growth at 10 µM (SW-620): 12.4%
GI50 (T47D [6]): 4.4 µM
LC50 (T47D [6]): > 100 µM
TGI (T47D [6]): 93.3 µM
GI50 (BT-549): 0.96 µM
TGI (BT-549): 35.6 µM
CC50 (BT-549): > 100 µM
GI50 [7]: 0.83 µM
LC50 (concentration giving 50% net cell kill) [7]: > 100 µM
TGI [7]: 6.89 µM
GI50 (UO-31): 5.23 µM
LC50 (concentration killing 50% of cells) (UO-31): > 100 µM
TGI (UO-31): > 100 µM
GI50 (SK-OV-3 [8]): 2.44 µM
LC50 (SK-OV-3 [8]): > 100 µM
TGI (SK-OV-3 [8]): 19.6 µM
GI50 [9]: 0.4 µM
LC50 [9]: > 100 µM
TGI [9]: 3.34 µM
GI50 (UACC-257 [10]): 3.3 µM
LC50 (concentration killing 50% of cells) (UACC-257 [10]): > 100 µM
TGI (UACC-257 [10]): 61.5 µM
GI50 (UACC-62): 0.78 µM
LC50 (50% net cell kill concentration) (UACC-62): > 100 µM
TGI (UACC-62): > 100 µM
GI50 (MDA-MB-435 [11]): 0.22 µM
LC50 (concentration killing 50% of starting cells) (MDA-MB-435 [11]): > 100 µM
TGI (MDA-MB-435 [11]): 0.74 µM
GI50 (SNB-75): 1.32 µM
TGI (SNB-75): > 7.89 µM
CC50 (SNB-75): > 100 µM
GI50 (SF-539): 2.35 µM
TGI (SF-539): 18.9 µM
CC50 (SF-539): > 100 µM
GI50 (SF-295): 0.93 µM
LC50 (concentration killing 50% of cells present at start) (SF-295): > 100 µM
TGI (SF-295): 8.73 µM
GI50 (KM12): 0.93 µM
LC50 (KM12): > 100 µM
TGI (KM12): > 100 µM
GI50 (NCI-H522): 0.33 µM
LC50 (concentration killing 50% of starting cells) (NCI-H522): > 100 µM
TGI (NCI-H522): 8.37 µM
GI50 (NCI-H226): 0.2 µM
TGI (NCI-H226): > 100 µM
CC50 (NCI-H226): > 100 µM
GI50 (SR): 5.65 µM
LC50 (SR): > 100 µM
TGI (SR): 40.3 µM
